# Experimental data from ChEMBL document CHEMBL4190213, “Naphthoquinones of Sinningia reitzii and Anti-inflammatory/Antinociceptive Activities of 8-Hydroxydehydrodunnione” (J Nat Prod, 2017).
# Calls of active or inactive are those of the source.
# Experiments:
# Mus musculus [1] = assay: Antinociceptive activity in PGE2-induced Swiss mouse model of mechanical hyperalgesia at 320 ng/paw administered as intraplantar injection pretreated for 15 mins followed by PGE2 challenge after 3 hrs by Von Frey filament assay; assay type: functional, organism-based
# How it was run: (§1)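 Male Swiss mice received intraplantar pretreatment, vehicle 20 μL of 0.1% Tween 20. After 15 min the right paw was injected with PGE2 (100 ng/paw), dopamine (3 μg/paw) or dbcAMP (5 μg/paw). The 50% mechanical withdrawal threshold was measured by von Frey filaments, up-and-down method, before injection and 3 h after the stimulus; mean ± SEM, 5−8 animals.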
# Mus musculus [2] = assay: Antinociceptive activity in dopamine-induced Swiss mouse model of mechanical hyperalgesia at 320 ng/paw administered as intraplantar injection pretreated for 15 mins followed by dopamine challenge after 3 hrs by Von Frey filament assay; assay type: functional, organism-based; how it was run: as §1
# Mus musculus [3] = assay: Antinociceptive activity in dibutyryl cyclic AMP-induced Swiss mouse model of mechanical hyperalgesia at 320 ng/paw administered as intraplantar injection pretreated for 15 mins followed by dibutyryl cyclic AMP challenge after 3 hrs by Von Frey filament assay; assay type: functional, organism-based; how it was run: as §1
# Mus musculus [4] = assay: Antiinflammatory activity in Swiss mouse assessed as inhibition of carrageenan-induced paw edema 30 ng/paw administered as intraplantar injection pretreated for 1 hr followed by carrageenan challenge measured after 1 to 4 hrs; assay type: functional, organism-based
# How it was run: (§2)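 Male Swiss mice, 25−35 g, given an intraplantar pretreatment in 0.1% Tween 20 vehicle. The right hind paw then received carrageenan, 300 μg in 50 μL sterile 0.9% saline, given subcutaneously; the contralateral paw received saline only. Paw thickness was read by digital micrometer 1 h before and 1, 2 and 4 h after carrageenan. The result is the thickness difference in μm; mean ± SEM, 5−8 animals.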
# Mus musculus [5] = assay: Antiinflammatory activity in Swiss mouse assessed as inhibition of carrageenan-induced paw edema administered as intraplantar injection pretreated for 1 hr followed by carrageenan challenge measured after 1 to 4 hrs; assay type: functional, organism-based; how it was run: as §2
# Mus musculus [6] = assay: Antinociceptive activity in carrageenan-induced Swiss mouse model of mechanical hyperalgesia administered as intraplantar injection pretreated for 15 mins followed by carrageenan challenge after 3 hrs by Von Frey filament assay; assay type: functional, organism-based
# How it was run: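 Male Swiss mice were acclimatized 1 h on a wire mesh platform and given a basal von Frey up-and-down test (six measurements, 50% withdrawal threshold). Intraplantar treatment followed, 5−50 pg into the right paw, vehicle 0.1% Tween 20 in saline, 20 μL. After 15 min, carrageenan 300 μg/paw in 20 μL went into the right hindpaw. The threshold was remeasured at 3 h; mean ± SEM, 5−8 animals.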
# Mus musculus [7] = assay: Antinociceptive activity in PGE2-induced Swiss mouse model of mechanical hyperalgesia at 15 pg/paw administered as intraplantar injection pretreated for 15 mins followed by PGE2 challenge after 3 hrs by Von Frey filament assay; assay type: functional, organism-based; how it was run: as §1
# Mus musculus [8] = assay: Antinociceptive activity in dopamine-induced Swiss mouse model of mechanical hyperalgesia at 15 pg/paw administered as intraplantar injection pretreated for 15 mins followed by dopamine challenge after 3 hrs by Von Frey filament assay; assay type: functional, organism-based; how it was run: as §1
# Mus musculus [9] = assay: Antinociceptive activity in dibutyryl cyclic AMP-induced Swiss mouse model of mechanical hyperalgesia at 15 pg/paw administered as intraplantar injection pretreated for 15 mins followed by dibutyryl cyclic AMP challenge after 3 hrs by Von Frey filament assay; assay type: functional, organism-based; how it was run: as §1
# Mus musculus [10] = assay: Toxicity in Swiss mouse assessed as motor impairment at 15 pg/paw administered as intraplantar injection incubated for 3 hrs measured for 180 secs by rotarod test; assay type: organism-based; details: in vivo, other
# How it was run: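 Male Swiss mice were preselected for staying at least 60 s on a Rotarod at 22 rpm (one of three trials). They received intraplantar treatment (vehicle 20 μL of 0.1% Tween 20) and were tested on the Rotarod 3 h later for 180 s; mean ± SEM, n = 6.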
# Mus musculus [11] = species: Mus musculus; assay: Antinociceptive activity in Swiss mouse assessed as increase in thermal-stimulus induced paw withdrawal or licking latency at 15 pg/paw after 3 hrs by hot plate method; assay type: functional, organism-based
# How it was run: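 Male Swiss mice were preselected for a basal latency of 7−15 s on a 55 °C metal platform. They then received intraplantar treatment (vehicle 20 μL of 0.1% Tween 20) and were re-exposed at 3 h. The end point was paw withdrawal or licking, cutoff 30 s. Data are %MPE = (post − basal)/(cutoff − basal) × 100; mean ± SEM, n = 6.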
# Mus musculus [12] = assay: Toxicity in Swiss mouse assessed as motor impairment at 5 mg/kg, sc incubated for 15 mins measured for 180 secs by rotarod test; assay type: organism-based; details: in vivo, 0.05 h
# How it was run: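 Male Swiss mice (25−35 g) were preselected for staying at least 60 s on a Rotarod at 22 rpm (one of three trials). Diazepam was given at 5.0 mg/kg s.c. as the positive control. Local intraplantar treatments (15 pg/paw, or 20 μL vehicle of 0.1% Tween 20) were tested 3 h later. The Rotarod task lasted 180 s, n = 6.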
smiles,measurement,setting,value
Cc1c(N(C)CS(=O)(=O)O)c(=O)n(-c2ccccc2)n1C,Activity,Mus musculus [1],Active
same,Activity,Mus musculus [2],Active
same,Activity,Mus musculus [3],Active
C[C@@H]1C[C@H]2[C@@H]3CCC4=CC(=O)C=C[C@]4(C)[C@@]3(F)[C@@H](O)C[C@]2(C)[C@@]1(O)C(=O)CO,inhibition,Mus musculus [4],Active
C=C1OC2=C(C(=O)C(=O)c3c(O)cccc32)C1(C)C,inhibition,Mus musculus [5],Dose-dependent effect
same,Activity,Mus musculus [6],Dose-dependent effect
same,Activity,Mus musculus [7],Active
same,Activity,Mus musculus [8],Active
same,Activity,Mus musculus [9],inactive
same,Activity,Mus musculus [10],Non-Toxic
same,Activity,Mus musculus [11],inactive
CN1C(=O)CN=C(c2ccccc2)c2cc(Cl)ccc21 [DIAZEPAM],Activity,Mus musculus [12],Toxic
